Results from ChEMBL document CHEMBL1149110, “Identification of 2-[2-[2-(5-bromo-2- methoxyphenyl)-ethyl]-3-fluorophenyl]-4,5-dihydro-1H-imidazole (ML00253764), a small molecule melanocortin 4 receptor antagonist that effectively reduces tumor-induced weight loss in a mouse model” (J Med Chem, 2004).

Legend:
Melanocortin receptor 4 = Melanocortin receptor 4 (Mus musculus, UniProt P56450); assay: Competition binding affinity at mice melanocortin 4 receptor using [125I][NDP]-R-MSH as radioligand in a membrane filtration assay; assay type: cell membranes
How it was run: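 Membrane filtration competition binding at MC4R with 125I-[NDP]-α-MSH as radioligand. Values are averages of at least three measurements, reported ± SD.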

Mus musculus = species on record: Mus musculus; assay: Functional antagonism measured by inhibition of cAMP production induced by [NDP]-R-MSH in a whole cell assay in mice
How it was run: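 Whole-cell functional assay measuring inhibition of cAMP production stimulated by [NDP]-α-MSH. Values are averages of at least three measurements, reported ± SD.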

Melanocortin receptor 4, sequence (P56450 whole entry): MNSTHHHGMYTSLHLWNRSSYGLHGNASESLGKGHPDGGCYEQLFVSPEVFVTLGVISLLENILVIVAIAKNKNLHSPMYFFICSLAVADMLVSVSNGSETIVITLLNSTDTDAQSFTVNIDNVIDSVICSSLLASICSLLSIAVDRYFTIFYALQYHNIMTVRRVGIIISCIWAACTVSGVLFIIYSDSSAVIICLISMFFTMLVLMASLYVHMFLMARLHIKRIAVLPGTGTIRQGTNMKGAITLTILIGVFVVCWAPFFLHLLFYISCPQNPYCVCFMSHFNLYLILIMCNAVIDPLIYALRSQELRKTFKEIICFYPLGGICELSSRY

A Ki (Melanocortin receptor 4) of 2200 nM was found for `Clc1cc(CSc2ccccc2C2=NCCCN2)c(Cl)s1` in this work.

A Ki (Melanocortin receptor 4) of 15800 nM was found for `Fc1cccc(F)c1CSc1ccccc1C1=NCCCN1` in this work.

A Ki (Melanocortin receptor 4) of 220 nM and an IC50 (Mus musculus) of 280 nM were found for `COc1ccc(Br)cc1CCc1ccccc1C1=NCCCN1` in this work.

A Ki (Melanocortin receptor 4) of 160 nM was found for `COc1ccc(Br)cc1CCc1c(F)cccc1C1=NCCN1` in this work.

A Ki (Melanocortin receptor 4) of 2700 nM was found for `Fc1cccc(Cl)c1CSc1ccccc1C1=NCCCN1` in this work.

A Ki (Melanocortin receptor 4) of 67 nM and an IC50 (Mus musculus) of 270 nM were found for `COc1ccc(Br)cc1CSc1ccccc1C1=NCCCN1` in this work.

A Ki (Melanocortin receptor 4) of 39 nM and an IC50 (Mus musculus) of 450 nM were found for `COc1ccc(Br)cc1CCc1ccccc1C1=NCCN1` in this work.
